# Screening results from PubChem BioAssay.
# T cruzi intra: blocks T. cruzi growth inside host cells; intracellular Trypanosoma cruzi in host cells, plate reader; activity score (inhibition), % at 5.01 µM; 22,000 compounds, 4.9% hits; in the data active = activity score above about 55%; inconclusive = no clear call, values can overlap the other calls;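 also: parasites and compound incubated about four days before reading; 0% = median of neutral control wells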
# INS-1E rescue: preserves ATP levels in cytokine-treated INS-1E cells | protection from cytokine-induced ATP loss, % at 10 µM | 20,000 compounds, 0.1% hits | AID 488910 | INS-1E cytokine-induced death, ATP luminescence, 48 h; normalised: neutral wells 0, positive control 100;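 active = mean replicate protection from cytokine-induced ATP loss at least 50% and at least 75% of replicates each reaching 50%; inconclusive = meets only one of the two criteria, mean or replicate share; inactive = fails both the mean and replicate share criteria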
#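 Material: INS-1E rat cells; Quantity: 8000 cells/well; Buffer or medium: phenol-red-free RPMI with 5% fetal bovine serum; Probe or stimulus: cytokine cocktail of IFN-γ, TNF-α and IL-1β; Compound dosing: single test concentration per compound, delivered by pin transfer; Incubation: 48 h co-treatment, 10 min post-lysis read; Signal: CellTiter-Glo luminescence.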
# A1 apoptosis 2: compounds inhibiting A1, read as caspase activation; AID 2465; caspase activation, % (no concentration beside the values); MEF A1-2A-BIM cells, caspase-Glo luminescence, 3 h; percent of clofoctol response, DMSO zero; 24,000 tested, under 10 active; in the data active = caspase activation above about 5.9%; inconclusive = no clear call, values can overlap the other calls; inactive = below about 2.2%
#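 System: mouse embryonic fibroblasts co-expressing A1 and BIM (A1-2A-BIM), primed for A1 dependence; amount: 2500 cells/well; doses: 50 nL pinned compound; schedule: cells settled overnight, compound exposure 3 h at 37 °C, 5% CO2; detection: Caspase-Glo 3/7 luminescence, 1 h at room temperature; read-out: Caspase-3/7 activation, seen as rise in luminescence signal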
# * hit, by the source's call; ? = inconclusive; . = no result shown. This excerpt belongs to a sample that is enriched for hits.
SMILES,T cruzi intra,INS-1E rescue,A1 apoptosis 2
C[C@@H]1CN([C@@H](C)CO)C(=O)c2cccc(NC(=O)Nc3ccc(C(F)(F)F)cc3)c2O[C@@H]1CN(C)Cc1ccc(-c2ccccc2)cc1,65*,-86,.
C[C@@H]1CN([C@H](C)CO)C(=O)c2cccc(NC(=O)c3ccncc3)c2O[C@H]1CN(C)Cc1ccc(C(=O)O)cc1,-10,1,-1
O=C(NO)c1cccc(C(=O)N/N=C/c2cccc(OCCO)c2)c1,-9,-2,-2
COc1ccc(NC(=O)Nc2cccc3c2O[C@@H](CN(C)Cc2ccc(C(=O)Nc4ccccc4N)cc2)[C@@H](C)CN([C@H](C)CO)C3=O)cc1,.,.,-1
C[C@@H]1CN([C@@H](C)CO)C(=O)c2cc(NS(=O)(=O)c3ccccc3)ccc2O[C@@H]1CN(C)Cc1ccc(Cl)c(Cl)c1,13,-29,-2
O=C1c2ccccc2[C@](Cc2ccccc2I)(C(=O)O)[C@H](c2ccc(CO)cc2)N1C1CCCCC1,.,.,0
C[C@@H]1CN([C@@H](C)CO)C(=O)Cc2cc(NS(=O)(=O)c3ccc(Cl)cc3)ccc2O[C@H]1CN(C)Cc1ccc2c(c1)OCO2,.,.,-1
C[C@H]1CCCCO[C@@H](CN(C)C(=O)C2CCCCC2)[C@@H](C)CN([C@@H](C)CO)C(=O)c2cc(NC(=O)Nc3ccc(C(F)(F)F)cc3)ccc2O1,.,.,1
O=C(CCCCCCC(=O)Nc1ccccc1O)N/N=C/c1ccc(I)cc1,-9,12,0
CC(C)NC(=O)Nc1ccc2c(c1)C(=O)N([C@@H](C)CO)C[C@H](C)[C@H](CN(C)Cc1ccc(C(=O)Nc3ccccc3N)cc1)O2,?,-12,.
C[C@@H]1CN([C@H](C)CO)C(=O)Cc2cc(NC(=O)Nc3ccc(F)cc3)ccc2O[C@H]1CN(C)Cc1ccc(C(F)(F)F)cc1,73*,-65,.
C[C@H](CO)N1C[C@H](C)[C@H](CN(C)Cc2ccc(C(F)(F)F)cc2)Oc2ccc(NC(=O)Nc3ccc(C(F)(F)F)cc3)cc2CC1=O,72*,-69,6.6*
O=C(N/N=C/c1cc(O)ccc1Br)c1ccccc1O,-7,-45,-6
C[C@H](CO)N1C[C@H](C)[C@H](CN(C)S(=O)(=O)c2ccc(F)cc2)Oc2ncc(C#Cc3cccc(F)c3)cc2C1=O,65*,.,0
C[C@H](CO)N1C[C@H](C)[C@H](CN(C)Cc2cccc(C(F)(F)F)c2)Oc2ncc(-c3cc4ccccc4o3)cc2C1=O,90*,.,.
COc1cc(Br)c(/C=N/NC(=O)c2ccccn2)cc1OC,-4,7,0
C[C@H]1CN([C@@H](C)CO)C(=O)c2cccc(NC(=O)c3ccncc3)c2O[C@H]1CN(C)Cc1ccc(Oc2ccccc2)cc1,82*,-16,-1
COc1ccc(CN(C)C[C@@H]2OCCCC[C@H](C)Oc3ccc(NS(=O)(=O)c4ccc(Cl)cc4)cc3C(=O)N([C@@H](C)CO)C[C@@H]2C)cc1,.,.,0
C[C@@H]1CCCCO[C@H](CN(C)Cc2ccc(Cl)c(Cl)c2)[C@@H](C)CN([C@H](C)CO)C(=O)c2cc(NC(=O)Nc3ccc(F)cc3)ccc2O1,86*,-9,0
COc1ccc(S(=O)(=O)Nc2ccc3c(c2)CC(=O)N([C@H](C)CO)C[C@@H](C)[C@H](CN(C)Cc2ccc4c(c2)OCO4)O3)cc1,66*,3,.
C[C@@H]1CCCCO[C@H](CN(C)Cc2ccc(C(F)(F)F)cc2)[C@@H](C)CN([C@@H](C)CO)C(=O)c2cc(NC(=O)c3ccccc3)ccc2O1,.,.,-1
C[C@@H]1CN([C@H](C)CO)C(=O)c2cccc(NC(=O)c3ccncc3)c2O[C@@H]1CN(C)Cc1ccncc1,-22,12,0
C[C@H](CO)N1C[C@H](C)[C@H](CN(C)Cc2ccc(C(=O)Nc3ccccc3N)cc2)Oc2c(NC(=O)Nc3cccc4ccccc34)cccc2C1=O,.,.,0
C[C@H](CO)N1C[C@H](C)[C@@H](CN(C)Cc2ccccc2)Oc2ccc(N(C)C)cc2CC1=O,.,.,0
C[C@@H]1CN([C@H](C)CO)C(=O)Cc2cc(NS(=O)(=O)c3ccc(Cl)cc3)ccc2O[C@H]1CN(C)Cc1ccc(C(F)(F)F)cc1,64*,-12,0
SMILES,T cruzi intra,INS-1E rescue,A1 apoptosis 2
Cc1ccc(S(=O)(=O)Nc2ccc3c(c2)CC(=O)N([C@H](C)CO)C[C@H](C)[C@@H](CN(C)Cc2ccc(Oc4ccccc4)cc2)O3)cc1,.,.,-2
C[C@H](CO)N1C[C@H](C)[C@H](CN(C)C(=O)Nc2cccc3ccccc23)Oc2ncc(-c3ccc(F)cc3)cc2C1=O,33,-3,1
O=C(NO)c1cccc(C(=O)N/N=C/c2ccc(CO)o2)c1,-26,5,.
Cc1ccc(S(=O)(=O)Nc2ccc3c(c2)C(=O)N([C@@H](C)CO)C[C@@H](C)[C@H](CN(C)C(=O)Nc2ccc(C(F)(F)F)cc2)OCCCC[C@@H](C)O3)cc1,.,.,0
C[C@H](CO)N1C[C@H](C)[C@H](CN(C)Cc2ccc3c(c2)OCO3)Oc2ncc(-c3cccc(C(F)(F)F)c3)cc2C1=O,62*,-13,1
C[C@H](CO)N1C[C@H](C)[C@H](CN(C)Cc2ccc(C(=O)Nc3ccccc3N)cc2)Oc2c(cccc2N(C)C)C1=O,56*,21,.
C[C@H](CO)N1C[C@H](C)[C@@H](CN(C)CC2CC2)Oc2c(NC(=O)c3nc4ccccc4s3)cccc2C1=O,27,-18,0
O=C1O[C@H](c2ccccc2)[C@H](c2ccccc2)N2[C@H]1[C@@H](C(=O)O)[C@]1(C(=O)Nc3ccc(C#CC4=CCCCC4)cc31)[C@H]2c1ccc(O)cc1,.,.,-1
O=C(N/N=C/c1cccc(OCCO)c1)c1ccccn1,-25,-39,-11
O=C(CCCCCCC(=O)Nc1ccccc1O)N/N=C/c1cccnc1,3,-7,1
COc1ccc(CN(C)C[C@@H]2Oc3ccc(NS(=O)(=O)c4ccc(OC)cc4)cc3CC(=O)N([C@H](C)CO)C[C@H]2C)cc1,70*,-8,1
Cc1ccc(S(=O)(=O)Nc2ccc3c(c2)C(=O)N([C@H](C)CO)C[C@H](C)[C@H](CN(C)Cc2ccc(C(F)(F)F)cc2)OCCCC[C@@H](C)O3)cc1,66*,-36,.
COc1cc2c(cc1OC)CN(C(=O)[C@H]1[C@@H]3C(=O)O[C@@H](c4ccccc4)[C@@H](c4ccccc4)N3[C@@H](c3ccc(O)cc3)[C@]13C(=O)Nc1ccc(C#CC4=CCCCC4)cc13)CC2,.,.,-1
C[C@@H]1CN([C@H](C)CO)C(=O)c2cccc(NC(=O)Nc3cccc4ccccc34)c2O[C@@H]1CN(C)Cc1ccc(-c2ccccc2)cc1,61*,-19,.
C[C@H]1CN([C@@H](C)CO)C(=O)Cc2cc(NC(=O)NC3CCCCC3)ccc2O[C@@H]1CN(C)Cc1ccc(C(=O)Nc2ccccc2N)cc1,.,.,-1
Cc1noc(C)c1S(=O)(=O)Nc1ccc2c(c1)C(=O)N([C@@H](C)CO)C[C@@H](C)[C@@H](CN(C)Cc1ccc3c(c1)OCO3)O2,6,-4,.
C[C@H](CO)N1C[C@H](C)[C@H](CN(C)S(=O)(=O)c2cccs2)Oc2ncc(C#Cc3ccccc3)cc2C1=O,73*,.,1
Cc1noc(C)c1S(=O)(=O)Nc1ccc2c(c1)C(=O)N([C@H](C)CO)C[C@H](C)[C@H](CN(C)Cc1ccc3c(c1)OCO3)O2,58*,-11,.
